Twelve compounds from ChEMBL document CHEMBL4049407, “Positional Scanning Identifies the Molecular Determinants of a High Affinity Multi-Leucine Inhibitor for Furin and PACE4” (J Med Chem, 2017) can be followed below.

Data set [1] is described as follows: Drug uptake in human DU145 cells assessed as geometric mean fluorescence intensity after 1 hr by propidium iodine-staining based FACS analysis. In kind it is ADME, cell-based. The settings on record: du-145, 1 h. The method, boiled down:
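DU145 cells exposed 1 h to FITC-labelled peptide (10 µM) in serum-free RPMI, detached with trypsin:EDTA and pelleted, with no trypsin wash. Dead cells excluded by 2 min propidium iodide (10 µg/mL). Flow cytometry read 10 000 events/sample, and uptake was given as geometric mean fluorescence.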
In general terms: A flow cytometer gives signals particle by particle.

Data set [2] in a line: Drug uptake in human DU145 cells assessed as geometric mean fluorescence intensity preincubated for 1 hr followed by trypsin washout for 5 mins by propidium iodine-staining based FACS analysis. It is filed as ADME, cell-based. The settings on record: du-145, 5 min. The method, boiled down:
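DU145 cells given FITC-labelled peptide (10 µM) for 1 h in serum-free RPMI, harvested by trypsin:EDTA, then washed twice with 0.05% trypsin for 5 min at 37 °C to strip membrane-bound peptide. Propidium iodide (10 µg/mL, 2 min) excluded damaged cells. 10 000 events/sample were read by flow cytometry as geometric mean fluorescence.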

The target of data set [3] is T1, Proprotein convertase subtilisin/kexin type 6 (Homo sapiens, UniProt P29122).
T1 sequence (P29122 whole entry): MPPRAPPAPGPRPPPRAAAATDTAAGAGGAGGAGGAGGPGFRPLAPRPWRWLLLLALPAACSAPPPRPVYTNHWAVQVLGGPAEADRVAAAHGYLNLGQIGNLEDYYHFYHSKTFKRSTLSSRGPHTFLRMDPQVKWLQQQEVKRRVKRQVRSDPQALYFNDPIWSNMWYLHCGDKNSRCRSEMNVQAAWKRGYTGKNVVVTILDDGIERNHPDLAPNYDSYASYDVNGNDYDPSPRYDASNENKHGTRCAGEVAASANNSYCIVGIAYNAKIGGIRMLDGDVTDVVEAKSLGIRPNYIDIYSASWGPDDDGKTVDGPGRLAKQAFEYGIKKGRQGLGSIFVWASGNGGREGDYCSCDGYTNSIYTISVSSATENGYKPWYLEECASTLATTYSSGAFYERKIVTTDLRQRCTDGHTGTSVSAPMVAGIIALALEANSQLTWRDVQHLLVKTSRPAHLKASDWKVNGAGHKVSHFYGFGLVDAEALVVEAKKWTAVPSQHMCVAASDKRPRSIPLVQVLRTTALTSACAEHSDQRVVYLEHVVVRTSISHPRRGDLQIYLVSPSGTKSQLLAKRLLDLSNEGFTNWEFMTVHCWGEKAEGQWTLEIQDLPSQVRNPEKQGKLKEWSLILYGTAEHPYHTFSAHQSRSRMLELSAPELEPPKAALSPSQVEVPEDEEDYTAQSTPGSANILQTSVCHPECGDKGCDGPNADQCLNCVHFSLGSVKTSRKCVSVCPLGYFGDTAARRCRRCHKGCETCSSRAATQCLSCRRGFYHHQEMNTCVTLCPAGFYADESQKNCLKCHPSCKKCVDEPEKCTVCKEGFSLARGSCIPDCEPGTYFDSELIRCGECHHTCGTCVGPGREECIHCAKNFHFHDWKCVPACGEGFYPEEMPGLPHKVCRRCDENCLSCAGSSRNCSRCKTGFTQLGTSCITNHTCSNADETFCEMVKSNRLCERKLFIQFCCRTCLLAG
Description: Inhibition of recombinant human PACE4 expressed in drosophila S2 cells using pyrGlu-Arg-Thr-Lys-Arg-7-amido-4-methylcoumarin as substrate after 60 mins by spectrofluorometry method. It is filed as cell-based. Put shortly:
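Human recombinant purified PACE4 at 2 units/100 µL (20.18 nM), in 20 mM BisTris pH 6.5, 1 mM CaCl2, 1.8 mg/mL BSA. Substrate 100 µM, KM 4.035 µM. Inhibitor 1 nM to 10 µM; 60 min at 37°C. Fluorescence ex 370 / em 460 nm. Ki by Morrison tight-binding equation; three independent experiments, mean ± SD.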

Data set [4] concerns the target Furin (Homo sapiens, UniProt P09958). Description: Inhibition of recombinant human furin expressed in drosophila S2 cells using pyrGlu-Arg-Thr-Lys-Arg-7-amido-4-methylcoumarin as substrate after 60 mins by spectrofluorometry method. In kind it is cell-based. Put shortly:
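Human recombinant purified furin at 2 units/100 µL (0.54 nM), in 100 mM HEPES pH 7.5, 1 mM CaCl2, 1 mM β-mercaptoethanol, 1.8 mg/mL BSA. His-containing peptides run instead in 20 mM BisTris pH 6.5 with the same additives. Substrate 100 µM, KM 5.04 µM. Inhibitor 1 nM to 10 µM; 60 min at 37°C. Fluorescence ex 370 / em 460 nm. Ki by Morrison equation; triplicate experiments, mean ± SD.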

Data set [5] is filed under the species Homo sapiens. Description: Selectivity index, ratio of Ki for recombinant human furin expressed in drosophila S2 cells to Ki for recombinant human PACE4 expressed in drosophila S2 cells. It is filed as cell-based. The method, boiled down: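 Ratio Ki(furin)/Ki(PACE4). […] PACE4 buffer was BisTris pH 6.5; furin buffer was HEPES pH 7.5, or BisTris pH 6.5 for His peptides. Ki fitted by Morrison equation from three independent experiments.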

Data set [6] has as its system DU-145. Description: Antiproliferative activity against human DU145 cells assessed as reduction in metabolic activity after 72 hrs by MTT assay. The settings on record: DU-145, 72 h. It is filed as functional, cell-based. The method, boiled down: (§1)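 Cells kept at 37°C, 5% CO2 in RPMI 1640 (DU145 with 5% FBS, 1500 cells/well; LNCaP with 10% FBS, 2500 cells/well) on poly-L-lysine coated plates. Peptides added 24 h after plating in fresh serum medium at 0, 1, 10, 25, 50, 75, 100, 250 µM for 72 h. MTT 1 mg/mL final for 4 h; formazan dissolved in 2-propanol HCl. Signal normalised to water vehicle; IC50 from dose-response curves.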
Background: Tetrazolium dyes change colour on reduction, which living cells bring about.

Data set [7] concerns LNCaP. Description: Antiproliferative activity against human LNCAP cells assessed as reduction in metabolic activity after 72 hrs by MTT assay. It is filed as functional, cell-based. The method, boiled down:
as §1

Peptide text beside a SMILES is read from it. * marks the point of attachment. FITC = O=C1OC2(c3ccc(O)cc3Oc3cc(O)ccc32)c2ccc(NC(=S)*)cc21; NH(4-amidinobenzyl) = N=C(N)c1ccc(CN*)cc1; βAla = NCCC(=O)O

Chain of Furin (P09958 whole entry): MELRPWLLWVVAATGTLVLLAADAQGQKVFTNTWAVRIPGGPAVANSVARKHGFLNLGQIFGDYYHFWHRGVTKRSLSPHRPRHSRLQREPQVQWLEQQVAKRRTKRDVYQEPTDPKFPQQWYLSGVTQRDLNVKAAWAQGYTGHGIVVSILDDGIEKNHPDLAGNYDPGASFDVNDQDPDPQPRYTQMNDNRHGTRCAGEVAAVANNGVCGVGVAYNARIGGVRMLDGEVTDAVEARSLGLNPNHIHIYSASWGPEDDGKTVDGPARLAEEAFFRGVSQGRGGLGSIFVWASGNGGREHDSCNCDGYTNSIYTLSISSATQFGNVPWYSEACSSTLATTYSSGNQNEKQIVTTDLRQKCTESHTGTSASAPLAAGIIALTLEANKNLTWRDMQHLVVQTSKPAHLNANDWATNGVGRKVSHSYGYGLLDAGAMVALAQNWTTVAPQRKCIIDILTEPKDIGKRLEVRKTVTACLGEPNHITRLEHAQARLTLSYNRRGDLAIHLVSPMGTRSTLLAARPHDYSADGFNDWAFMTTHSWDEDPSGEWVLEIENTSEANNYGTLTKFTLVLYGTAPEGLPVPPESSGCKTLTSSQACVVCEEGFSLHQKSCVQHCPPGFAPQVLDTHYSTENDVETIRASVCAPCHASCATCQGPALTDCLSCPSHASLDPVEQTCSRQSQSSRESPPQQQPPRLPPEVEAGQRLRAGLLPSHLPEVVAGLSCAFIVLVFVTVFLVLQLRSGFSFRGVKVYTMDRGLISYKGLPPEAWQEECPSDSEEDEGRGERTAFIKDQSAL

With `CC[C@H](C)[C@H](NC(=O)[C@H](CC(C)C)NC(=O)[C@H](CC(C)C)NC(=O)[C@H](CC(C)C)NC(=O)CCNC(=S)Nc1ccc2c(c1)C(=O)OC21c2ccc(O)cc2Oc2cc(O)ccc21)C(=O)N[C@@H](CCCNC(=N)N)C(=O)N[C@H](C(=O)N[C@@H](CCCCN)C(=O)NCc1ccc(C(=N)N)cc1)C(C)C` ({FITC-βAla}-LLLIRVK-{NH(4-amidinobenzyl)}), the Flu intensity came to 87.66 in data set [1] and 99.26 in data set [2].

Take `CC[C@H](C)[C@H](NC(C)=O)C(=O)N[C@@H](CC(C)C)C(=O)N[C@@H](CC(C)C)C(=O)N[C@@H](CC(C)C)C(=O)N[C@@H](CCCNC(=N)N)C(=O)N[C@H](C(=O)N[C@@H](CCCCN)C(=O)NCc1ccc(C(=N)N)cc1)C(C)C` (Ac-ILLLRVK-{NH(4-amidinobenzyl)}): the Ki in data set [3] and in data set [4] was 0.005 µM each time. For the same compound, the Ratio Ki in data set [5] came to 1. For the same compound, the IC50 – broadly, the concentration needed to halve the response being measured – is 27 µM in data set [6] and 40 µM in data set [7].

In the case of `CC(=O)N[C@@H](CCC(N)=O)C(=O)N[C@@H](CC(C)C)C(=O)N[C@@H](CC(C)C)C(=O)N[C@@H](CC(C)C)C(=O)N[C@@H](CCCNC(=N)N)C(=O)N[C@H](C(=O)N[C@@H](CCCCN)C(=O)NCc1ccc(C(=N)N)cc1)C(C)C` (Ac-QLLLRVK-{NH(4-amidinobenzyl)}), the Ki in data set [3] and in data set [4] was 0.003 µM each time. Further, the Ratio Ki in data set [5] is 1. Also, the IC50 is 150 µM in data set [6] and over 250 µM in data set [7].

`CC(=O)N[C@@H](CO)C(=O)N[C@@H](CC(C)C)C(=O)N[C@@H](CC(C)C)C(=O)N[C@@H](CC(C)C)C(=O)N[C@@H](CCCNC(=N)N)C(=O)N[C@H](C(=O)N[C@@H](CCCCN)C(=O)NCc1ccc(C(=N)N)cc1)C(C)C` (Ac-SLLLRVK-{NH(4-amidinobenzyl)}): the Ki (commonly the equilibrium dissociation constant of an inhibitor or competing ligand from its target) in data set [3] was determined as 0.006 µM; in data set [4] it was 0.004 µM. Also, in data set [5], the Ratio Ki was 0.7. The IC50 in data set [6] was 100 µM; in data set [7], over 250 µM.

Consider `CC[C@H](C)[C@H](NC(=O)[C@H](CC(C)C)NC(=O)[C@@H](CC(C)C)NC(C)=O)C(=O)N[C@H](C(=O)N[C@@H](CCCNC(=N)N)C(=O)N[C@H](C(=O)N[C@@H](CCCCN)C(=O)NCc1ccc(C(=N)N)cc1)C(C)C)[C@@H](C)CC`, for which the figures for the Ki in data set [3] and in data set [4] were 0.014 µM and 0.0117 µM, respectively. In addition, the Ratio Ki in data set [5] came out at 0.8. In addition, the IC50 was determined as 37 µM in data set [6] and 60 µM in data set [7].

In the case of `CC(=O)N[C@@H](CC(C)C)C(=O)N[C@@H](CC(C)C)C(=O)N[C@@H](CC(C)C)C(=O)N[C@@H](CCC(N)=O)C(=O)N[C@@H](CCCNC(=N)N)C(=O)N[C@H](C(=O)N[C@@H](CCCCN)C(=O)NCc1ccc(C(=N)N)cc1)C(C)C` (Ac-LLLQRVK-{NH(4-amidinobenzyl)}), the Ki in data set [3] is 0.005 µM; in data set [4], 0.004 µM. Also, the Ratio Ki in data set [5] amounted to 0.8. The IC50 in data set [6] was determined as 12 µM; in data set [7], 26 µM.

With `CC(C)C[C@H](NC(=O)CCNC(=S)Nc1ccc2c(c1)C(=O)OC21c2ccc(O)cc2Oc2cc(O)ccc21)C(=O)N[C@@H](CC(C)C)C(=O)N[C@@H](CC(C)C)C(=O)N[C@@H](CC(C)C)C(=O)N[C@@H](CCCNC(=N)N)C(=O)N[C@H](C(=O)N[C@@H](CCCCN)C(=O)NCc1ccc(C(=N)N)cc1)C(C)C` ({FITC-βAla}-LLLLRVK-{NH(4-amidinobenzyl)}), the Flu intensity in data set [1] is given as 46.61; in data set [2], 47.45.

`CC(C)C[C@H](NC(=O)CCNC(=S)Nc1ccc2c(c1)C(=O)OC21c2ccc(O)cc2Oc2cc(O)ccc21)C(=O)N[C@@H](CC(C)C)C(=O)N[C@@H](CC(C)C)C(=O)N[C@@H](CCCNC(=N)N)C(=O)N[C@@H](CCCNC(=N)N)C(=O)N[C@H](C(=O)N[C@@H](CCCCN)C(=O)NCc1ccc(C(=N)N)cc1)C(C)C` ({FITC-βAla}-LLLRRVK-{NH(4-amidinobenzyl)}): the results for the Flu intensity in data set [1] and in data set [2] were 12.6 and 2.73, respectively.

As for `CC(=O)N[C@@H](CC(=O)O)C(=O)N[C@@H](CC(C)C)C(=O)N[C@@H](CC(C)C)C(=O)N[C@@H](CC(C)C)C(=O)N[C@@H](CCCNC(=N)N)C(=O)N[C@H](C(=O)N[C@@H](CCCCN)C(=O)NCc1ccc(C(=N)N)cc1)C(C)C` (Ac-DLLLRVK-{NH(4-amidinobenzyl)}), the Ki in data set [3] was 0.012 µM; in data set [4], 0.008 µM. The Ratio Ki in data set [5] is 0.7. Moreover, the IC50 in data set [6] is 90 µM; in data set [7], 40 µM.

As to `CC(=O)N[C@@H](Cc1ccccc1)C(=O)N[C@@H](CC(C)C)C(=O)N[C@@H](CC(C)C)C(=O)N[C@@H](CC(C)C)C(=O)N[C@@H](CCCNC(=N)N)C(=O)N[C@H](C(=O)N[C@@H](CCCCN)C(=O)NCc1ccc(C(=N)N)cc1)C(C)C` (Ac-FLLLRVK-{NH(4-amidinobenzyl)}), the Ki in data set [3] and in data set [4] was 0.009 µM throughout. Moreover, the Ratio Ki in data set [5] came out at 1. Further, the values for the IC50 in data set [6] and in data set [7] were 30 µM and 41 µM, respectively.

Consider `CC(=O)N[C@@H](CC(C)C)C(=O)N[C@@H](CC(C)C)C(=O)N[C@@H](Cc1ccc(O)cc1)C(=O)N[C@@H](CC(C)C)C(=O)N[C@@H](CCCNC(=N)N)C(=O)N[C@H](C(=O)N[C@@H](CCCCN)C(=O)NCc1ccc(C(=N)N)cc1)C(C)C` (Ac-LLYLRVK-{NH(4-amidinobenzyl)}), for which the values for the Ki in data set [3] and in data set [4] were 0.0048 µM and 0.0059 µM, respectively. Further, in data set [5], the Ratio Ki amounted to 1.2. In addition, the half-inhibitory concentration (IC50) in data set [6] turned out to be 50 µM; in data set [7], 130 µM.

With `CC[C@H](C)[C@H](NC(=O)[C@H](CC(C)C)NC(C)=O)C(=O)N[C@@H](CC(C)C)C(=O)N[C@@H](CC(C)C)C(=O)N[C@@H](CCCNC(=N)N)C(=O)N[C@H](C(=O)N[C@@H](CCCCN)C(=O)NCc1ccc(C(=N)N)cc1)C(C)C` (Ac-LILLRVK-{NH(4-amidinobenzyl)}), the Ki was determined as 0.0025 µM in data set [3] and 0.002 µM in data set [4]. Moreover, the Ratio Ki in data set [5] came to 0.8. Also, the values for the IC50 in data set [6] and in data set [7] were 31 µM and 40 µM, respectively.
